Measured values published in article PMC2889198 (Bioconjugate chemistry, 2009).

What was measured:
His6-tagged peptide […] = assay: SPR binding kinetics of tris-NTA chip with His6-peptide; details: for ka Instant association rate constant / kd Instant dissociation rate constant: 25 °C, 1:1 binding model; for Kd: read-out: KD Equilibrium dissociation constant, 25 °C, 1:1 binding model
[1] = tested on: Androgen receptor N-terminal domain (AR-NTD), C-terminal His6-tag; assay: SPR binding kinetics of tris-NTA chip with His6-tagged AR-NTD; details: for kd Instant dissociation rate constant / ka Instant association rate constant: 25 °C, 1:1 binding model; for ka Instant association rate constant: Ni(II)-activated tris-NTA; for Kd: read-out: KD Equilibrium dissociation constant, 25 °C, 1:1 binding model
Method in brief: (§1)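 Streptavidin chip washed with 50 mM NaOH/1 M NaCl and run in HBS-P pH 7.4 at 25 °C. Flow cell 1 is a blank; the others carry biotin-tris-NTA at about 50 RU. Each cycle: 5 mM NiCl2 activation, His6-protein injection (1–10 nM; mKate in 1 nM steps, 7 nM omitted), 0.3 M EDTA strip, 0.25% SDS/0.5 M NaCl rinse. Duplicates, double-referenced, global 1:1 Langmuir fit.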

[2] = tested on: Tumor necrosis factor alpha-stimulated gene-6 (TSG6), C-terminal His6-tag; assay: SPR binding kinetics of tris-NTA chip with His6-tagged TSG6; details: for ka Instant association rate constant / kd Instant dissociation rate constant: 25 °C, 1:1 binding model; for Kd: read-out: KD Equilibrium dissociation constant, 25 °C, 1:1 binding model
Method in brief: as §1

[3] = target: T1, Yeast cytosine deaminase (yCD), C-terminal His6-tag (Saccharomyces cerevisiae, UniProt Q12178); assay: SPR binding kinetics of tris-NTA chip with His6-tagged yCD; details: for kon: read-out: ka Instant association rate constant; for koff: read-out: kd Instant dissociation rate constant
T1 sequence (Q12178 with tags, fused parts or gaps): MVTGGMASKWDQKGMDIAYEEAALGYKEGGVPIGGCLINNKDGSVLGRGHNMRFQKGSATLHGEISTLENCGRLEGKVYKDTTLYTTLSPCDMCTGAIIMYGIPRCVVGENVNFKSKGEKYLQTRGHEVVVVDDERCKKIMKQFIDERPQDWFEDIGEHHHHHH
Method in brief: as §1

[4] = tested on: Monomeric Katushka (mKate), C-terminal His6-tag; assay: SPR binding kinetics of tris-NTA chip with His6-mKate; details: for kd Instant dissociation rate constant / ka Instant association rate constant: 25 °C, 1:1 binding model; for ka Instant association rate constant: 1~10 nM analyte; for Kd: read-out: KD Equilibrium dissociation constant, 25 °C, 1:1 binding model
Method in brief: as §1

[5] = target: hexahistidine (His6) tagged proteins; details: read-out: equilibrium dissociation constant KD between mono-NTA and His6; cited from earlier work

O=C(O)CN(CC(=O)O)[C@@H](CCCNC(=O)CN(CC(=O)NCCC[C@@H](C(=O)O)N(CC(=O)O)CC(=O)O)[C@@H](CCCCNC(=O)CCCC[C@@H]1SC[C@@H]2NC(=O)N[C@@H]21)C(=O)NCCC[C@@H](C(=O)O)N(CC(=O)O)CC(=O)O)C(=O)O [Compound 6c]
ka Instant association rate constant (His6-tagged peptide […]): 2.19 10^5 M^−1 S^−1
kd Instant dissociation rate constant (His6-tagged peptide […]): 0.72 10^−3 S^−1
Kd (His6-tagged peptide […]): 3.29 nM
kd Instant dissociation rate constant [1]: 0.27 10^−3 S^−1
ka Instant association rate constant [1]: 1.44 10^5 M^−1 S^−1
Kd [1]: 1.87 nM
ka Instant association rate constant [2]: 3.92 10^5 M^−1 S^−1
kd Instant dissociation rate constant [2]: 0.008 10^−3 S^−1
Kd [2]: 0.02 nM
kon [3]: 197000 M⁻¹ s⁻¹
koff [3]: 0.00059 s⁻¹
kd Instant dissociation rate constant [4]: 0.43 10^−3 S^−1
ka Instant association rate constant [4]: 10.6 10^5 M^−1 S^−1
Kd [4]: 0.4 nM

O=C(O)CN(CC(=O)O)CC(=O)O [NTA, Nitrilotriacetic acid]
Kd [5]: 10000 nM

O=C(O)CN(CC(=O)O)[C@@H](CCCCNC(=O)CN(CC(=O)NCCCC[C@@H](C(=O)O)N(CC(=O)O)CC(=O)O)[C@@H](CCCCNC(=O)CCCC[C@@H]1SC[C@@H]2NC(=O)N[C@@H]21)C(=O)NCCCC[C@@H](C(=O)O)N(CC(=O)O)CC(=O)O)C(=O)O [Compound 6b]
ka Instant association rate constant (His6-tagged peptide […]): 1.86 10^5 M^−1 S^−1
kd Instant dissociation rate constant (His6-tagged peptide […]): 1.85 10^−3 S^−1
Kd (His6-tagged peptide […]): 9.95 nM
kd Instant dissociation rate constant [1]: 1.40 10^−3 S^−1
ka Instant association rate constant [1]: 0.81 10^5 M^−1 S^−1
Kd [1]: 17.3 nM
ka Instant association rate constant [2]: 19.4 10^5 M^−1 S^−1
kd Instant dissociation rate constant [2]: 5.78 10^−3 S^−1
Kd [2]: 3 nM
kon [3]: 119000 M⁻¹ s⁻¹
koff [3]: 0.00083 s⁻¹

O=C(O)CN(CC(=O)O)[C@@H](CCCCNC(=O)CCOCCOCCOCCOCCNC(=O)CN(CC(=O)NCCOCCOCCOCCOCCC(=O)NCCCC[C@@H](C(=O)O)N(CC(=O)O)CC(=O)O)[C@@H](CCCCNC(=O)CCCC[C@@H]1SC[C@@H]2NC(=O)N[C@@H]21)C(=O)NCCOCCOCCOCCOCCC(=O)NCCCC[C@@H](C(=O)O)N(CC(=O)O)CC(=O)O)C(=O)O [Compound 6a]
ka Instant association rate constant (His6-tagged peptide […]): 3.09 10^5 M^−1 S^−1
kd Instant dissociation rate constant (His6-tagged peptide […]): 3.97 10^−3 S^−1
Kd (His6-tagged peptide […]): 12.8 nM
kd Instant dissociation rate constant [1]: 1.29 10^−3 S^−1
ka Instant association rate constant [1]: 0.94 10^5 M^−1 S^−1
Kd [1]: 13.7 nM
ka Instant association rate constant [2]: 6.89 10^5 M^−1 S^−1
kd Instant dissociation rate constant [2]: 4.84 10^−3 S^−1
Kd [2]: 7.03 nM
kd Instant dissociation rate constant [4]: 1.53 10^−3 S^−1
ka Instant association rate constant [4]: 5.38 10^5 M^−1 S^−1
Kd [4]: 2.84 nM
